Data published in paper PMC9163588 (The Journal of Biological Chemistry, 2022).
Residue numbers refer to the chain shown, from its start.

Columns and labels:
PhlH [1] = biological target: T1, PhlH (Pseudomonas fluorescens, UniProt Q4JIX5, R124A); test: isothermal titration calorimetry; format: binding
T1 sequence (Q4JIX5 1-225 R124A): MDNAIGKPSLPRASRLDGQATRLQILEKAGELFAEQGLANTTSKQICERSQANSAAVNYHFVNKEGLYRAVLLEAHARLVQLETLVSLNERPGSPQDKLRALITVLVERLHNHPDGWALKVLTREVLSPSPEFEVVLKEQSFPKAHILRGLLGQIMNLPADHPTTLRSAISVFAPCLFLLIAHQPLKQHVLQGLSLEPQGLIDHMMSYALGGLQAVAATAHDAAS
Summary of the method: (§1)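 N-terminally His6-tagged full-length PhlH from P. fluorescens 2P24, with point mutants made by site-directed mutagenesis. Expressed in E. coli Rosetta (DE3) (0.2 mM IPTG, 16 °C, 20 h), then Ni-NTA and gel filtration. ITC at 25 °C in degassed 20 mM Tris-HCl pH 8.0, 100 mM NaCl, 0.5% DMSO. Cell held 0.05–0.1 mM protein; syringe held 0.5–1 mM test compound. First 0.4 µl injection discarded, then 19 × 2.0 µl injections at 2-min spacing. Dilution heats subtracted; one-site fit gave Kd.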

PhlH [2] = biological target: T2, PhlH (Pseudomonas fluorescens, UniProt Q4JIX5, L186A); test: isothermal titration calorimetry; format: binding
T2 sequence (Q4JIX5 1-225 L186A): T1 sequence (Q4JIX5 1-225 R124A)
Summary of the method: as §1

PhlH [3] = biological target: T3, PhlH (Pseudomonas fluorescens, UniProt Q4JIX5, L85A); test: isothermal titration calorimetry; format: binding
T3 sequence (Q4JIX5 1-225 L85A): T1 sequence (Q4JIX5 1-225 R124A)
Summary of the method: as §1

PhlH [4] = biological target: T4, PhlH (Pseudomonas fluorescens, UniProt Q4JIX5, F173A); test: isothermal titration calorimetry; format: binding
T4 sequence (Q4JIX5 1-225 F173A): T1 sequence (Q4JIX5 1-225 R124A)
Summary of the method: as §1

PhlH [5] = biological target: T5, PhlH (Pseudomonas fluorescens, UniProt Q4JIX5, H76A); test: isothermal titration calorimetry; format: binding
T5 sequence (Q4JIX5 1-225 H76A): T1 sequence (Q4JIX5 1-225 R124A)
Summary of the method: as §1

PhlH [6] = biological target: T6, PhlH (Pseudomonas fluorescens, UniProt Q4JIX5, V190A); test: isothermal titration calorimetry; format: binding
T6 sequence (Q4JIX5 1-225 V190A): T1 sequence (Q4JIX5 1-225 R124A)
Summary of the method: as §1

PhlH R124A = biological target: T7, PhlH R124A (Pseudomonas fluorescens 2P24, UniProt Q4JIX5 1-225, R124A); test: EMSA
T7 sequence: T1 sequence (Q4JIX5 1-225 R124A) with R124A

## CC(=O)c1c(O)cc(O)c(C(C)=O)c1O [2,4-DAPG]
PhlH [1]
  Kd: 13.2 µM
PhlH [2]
  Kd: 15.4 µM
PhlH [3]
  Kd: 39 µM
PhlH [4]
  Kd: 20.2 µM
PhlH [5]
  Kd: 10.9 µM
PhlH [6]
  Kd: 24.3 µM

B1: F1 (phlG operator / upstream region) (dsDNA)
DNA 1: TAGTTCTAATTCAAATTTGACTTTTTATTT
DNA 2: AAATAAAAAGTCAAATTTGAATTAGAACTA
PhlH R124A
  binding result: no binding
